ChEMBL document CHEMBL1944580, “Synthesis of novel sulfonamide-1,2,4-triazoles, 1,3,4-thiadiazoles and 1,3,4-oxadiazoles, as potential antibacterial and antifungal agents. Biological evaluation and conformational analysis studies” (2012)
Converted amounts (≈) assume the structure as drawn.

Legend:
[1] = test system: Aspergillus versicolor; experiment: Antifungal activity against Aspergillus versicolor ATCC 11730 treated for 72 hrs followed by sub-cultivated for 5 days by serial dilution method; type: functional
Outline: (§1)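 MFC obtained after the 72 h, 28 °C malt-broth microdilution (spore inoculum about 1.0 × 10^5 per well, compounds from 1 mg/ml DMSO). 2 µl was serially subcultured into 100 µl broth per well and incubated a further 5 days at 28 °C. MFC is the lowest concentration with no visible growth, taken as 99.5% killing of the original inoculum.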

[2] = test system: Listeria monocytogenes; experiment: Antibacterial activity against Listeria monocytogenes NCTC 7973 treated for 24 hrs followed by sub-cultivated for 72 hrs by micro dilution method; type: functional
Outline: (§2)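 2 µl from each well was serially subcultured into 100 µl fresh broth per well and incubated a further 72 h. MBC is the lowest concentration with no visible growth, taken as 99.5% killing of the original inoculum. Streptomycin and ampicillin were the positive controls.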

[3] = test system: Bacillus cereus; experiment: Antibacterial activity against Bacillus cereus clinical isolate after 24 hrs by micro dilution method; type: functional
Outline: (§3)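 Microdilution MIC in 96-well plates. Bacterial suspensions adjusted in sterile saline to 1.0 × 10^5 CFU/ml, giving 1.0 × 10^4 cfu per well in LB broth. Compounds tested at up to 1 mg/ml. Plates incubated 24 h. MIC taken as the lowest concentration with no visible growth under a binocular microscope. OD at 655 nm was also read against a blank and the positive control. Streptomycin and ampicillin were the positive controls.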

[4] = test system: Escherichia coli; experiment: Antibacterial activity against Escherichia coli ATCC 35210 after 24 hrs by micro dilution method; type: functional; conditions: ATCC 35210, 24 h; outline: as §3
[5] = test system: Enterobacter cloacae; experiment: Antibacterial activity against Enterobacter cloacae human isolate after 24 hrs by micro dilution method; type: functional; outline: as §3
[6] = test system: Trichoderma viride; experiment: Antifungal activity against Trichoderma viride IAM 5061 after 72 hrs by serial dilution method; type: functional; conditions: IAM 5061, 72 h
Outline: (§4)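 Modified microdilution MIC. Spores were washed from malt agar cultures with sterile 0.85% saline containing 0.1% Tween 80 and adjusted to about 1.0 × 10^5 per 100 µl well in malt broth. Compounds were dissolved in DMSO (1 mg/ml). Plates incubated 72 h at 28 °C. MIC is the lowest concentration with no visible growth under a binocular microscope. Bifonazole and ketoconazole were the references.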

[7] = test system: Talaromyces funiculosus; experiment: Antifungal activity against Penicillium funiculosum ATCC 36839 after 72 hrs by serial dilution method; type: functional; conditions: ATCC 36839, 72 h; outline: as §4
[8] = test system: Salmonella typhimurium; experiment: Antibacterial activity against Salmonella Typhimurium ATCC 13311 after 24 hrs by micro dilution method; type: functional, Salmonella enterica subsp. enterica serovar Typhimurium; conditions: Salmonella enterica, ATCC 13311, 24 h; outline: as §3
[9] = test system: Aspergillus flavus; experiment: Antifungal activity against Aspergillus flavus ATCC 9643 treated for 72 hrs followed by sub-cultivated for 5 days by serial dilution method; type: functional; outline: as §1
[10] = test system: Fulvia fulva; experiment: Antifungal activity against Fulvia fulva after 72 hrs by serial dilution method; type: functional; outline: as §4
[11] = test system: Pseudomonas aeruginosa; experiment: Antibacterial activity against Pseudomonas aeruginosa ATCC 27853 treated for 24 hrs followed by sub-cultivated for 72 hrs by micro dilution method; type: functional; outline: as §2
[12] = test system: Trichoderma viride; experiment: Antifungal activity against Trichoderma viride IAM 5061 treated for 72 hrs followed by sub-cultivated for 5 days by serial dilution method; type: functional; outline: as §1
[13] = test system: Bacillus cereus; experiment: Antibacterial activity against Bacillus cereus clinical isolate treated for 24 hrs followed by sub-cultivated for 72 hrs by micro dilution method; type: functional; outline: as §2
[14] = test system: Fulvia fulva; experiment: Antifungal activity against Fulvia fulva treated for 72 hrs followed by sub-cultivated for 5 days by serial dilution method; type: functional; outline: as §1
[15] = test system: Aspergillus flavus; experiment: Antifungal activity against Aspergillus flavus ATCC 9643 after 72 hrs by serial dilution method; type: functional; conditions: ATCC 9643, 72 h; outline: as §4
[16] = test system: Aspergillus niger; experiment: Antifungal activity against Aspergillus niger ATCC 6275 treated for 72 hrs followed by sub-cultivated for 5 days by serial dilution method; type: functional; outline: as §1
[17] = test system: Staphylococcus aureus; experiment: Antibacterial activity against Staphylococcus aureus ATCC 6538 treated for 24 hrs followed by sub-cultivated for 72 hrs by micro dilution method; type: functional; outline: as §2
[18] = test system: Staphylococcus aureus; experiment: Antibacterial activity against Staphylococcus aureus ATCC 6538 after 24 hrs by micro dilution method; type: functional; conditions: ATCC 6538, 24 h; outline: as §3
[19] = test system: Micrococcus flavus; experiment: Antibacterial activity against Micrococcus flavus ATCC 10240 treated for 24 hrs followed by sub-cultivated for 72 hrs by micro dilution method; type: functional; outline: as §2
[20] = test system: Talaromyces funiculosus; experiment: Antifungal activity against Penicillium funiculosum ATCC 36839 treated for 72 hrs followed by sub-cultivated for 5 days by serial dilution method; type: functional; outline: as §1
[21] = test system: Aspergillus fumigatus; experiment: Antifungal activity against Aspergillus fumigatus human isolate after 72 hrs by serial dilution method; type: functional; outline: as §4
[22] = test system: Micrococcus flavus; experiment: Antibacterial activity against Micrococcus flavus ATCC 10240 after 24 hrs by micro dilution method; type: functional; conditions: ATCC 10240, 24 h; outline: as §3
[23] = test system: Listeria monocytogenes; experiment: Antibacterial activity against Listeria monocytogenes NCTC 7973 after 24 hrs by micro dilution method; type: functional; conditions: NCTC 7973, 24 h; outline: as §3
[24] = test system: Penicillium ochrochloron; experiment: Antifungal activity against Penicillium ochrochloron ATCC 9112 after 72 hrs by serial dilution method; type: functional; conditions: ATCC 9112, 72 h; outline: as §4
[25] = test system: Pseudomonas aeruginosa; experiment: Antibacterial activity against Pseudomonas aeruginosa ATCC 27853 after 24 hrs by micro dilution method; type: functional; conditions: ATCC 27853, 24 h; outline: as §3
[26] = test system: Enterobacter cloacae; experiment: Antibacterial activity against Enterobacter cloacae human isolate treated for 24 hrs followed by sub-cultivated for 72 hrs by micro dilution method; type: functional; outline: as §2
[27] = test system: Penicillium ochrochloron; experiment: Antifungal activity against Penicillium ochrochloron ATCC 9112 treated for 72 hrs followed by sub-cultivated for 5 days by serial dilution method; type: functional; outline: as §1
[28] = test system: Salmonella typhimurium; experiment: Antibacterial activity against Salmonella Typhimurium ATCC 13311 treated for 24 hrs followed by sub-cultivated for 72 hrs by micro dilution method; type: functional, Salmonella enterica subsp. enterica serovar Typhimurium; conditions: Salmonella enterica; outline: as §2
[29] = test system: Escherichia coli; experiment: Antibacterial activity against Escherichia coli ATCC 35210 treated for 24 hrs followed by sub-cultivated for 72 hrs by micro dilution method; type: functional; outline: as §2
[30] = test system: Aspergillus fumigatus; experiment: Antifungal activity against Aspergillus fumigatus human isolate treated for 72 hrs followed by sub-cultivated for 5 days by serial dilution method; type: functional; outline: as §1
[31] = test system: Aspergillus versicolor; experiment: Antifungal activity against Aspergillus versicolor ATCC 11730 after 72 hrs by serial dilution method; type: functional; conditions: ATCC 11730, 72 h; outline: as §4
[32] = test system: Aspergillus niger; experiment: Antifungal activity against Aspergillus niger ATCC 6275 after 72 hrs by serial dilution method; type: functional; conditions: ATCC 6275, 72 h; outline: as §4

Row | SMILES | MFC [1] | MBC [2] | MIC [3] | MIC [4] | MIC [5] | MIC [6] | MIC [7] | MIC [8] | MFC [9] | MIC [10] | MBC [11] | MFC [12] | MBC [13] | MFC [14] | MIC [15] | MFC [16] | MBC [17] | MIC [18] | MBC [19] | MFC [20] | further results
1 | CCNc1nnc(Cc2cc(OC)c(OC)cc2S(=O)(=O)N(C)C)o1 | 400 µM (≈ 148 µg/mL) | 540 µM (≈ 200 µg/mL) | 140 µM (≈ 51.9 µg/mL) | 140 µM (≈ 51.9 µg/mL) | 670 µM (≈ 248 µg/mL) | 30 µM (≈ 11.1 µg/mL) | 140 µM (≈ 51.9 µg/mL) | 140 µM (≈ 51.9 µg/mL) | 400 µM (≈ 148 µg/mL) | 270 µM (≈ 100 µg/mL) | 540 µM (≈ 200 µg/mL) | 30 µM (≈ 11.1 µg/mL) | 270 µM (≈ 100 µg/mL) | 270 µM (≈ 100 µg/mL) | 140 µM (≈ 51.9 µg/mL) | 140 µM (≈ 51.9 µg/mL) | 270 µM (≈ 100 µg/mL) | 140 µM (≈ 51.9 µg/mL) | 540 µM (≈ 200 µg/mL) | 270 µM (≈ 100 µg/mL) | MIC [21]: 270 µM (≈ 100 µg/mL); MIC [22]: 270 µM (≈ 100 µg/mL); MIC [23]: 270 µM (≈ 100 µg/mL); MIC [24]: 140 µM (≈ 51.9 µg/mL); MIC [25]: 270 µM (≈ 100 µg/mL); MBC [26]: 670 µM (≈ 248 µg/mL); MFC [27]: 270 µM (≈ 100 µg/mL); MBC [28]: 270 µM (≈ 100 µg/mL); MBC [29]: 270 µM (≈ 100 µg/mL); MFC [30]: 270 µM (≈ 100 µg/mL); MIC [31]: 140 µM (≈ 51.9 µg/mL); MIC [32]: 140 µM (≈ 51.9 µg/mL)
2 | CCCCn1c(Cc2cc(OC)c(OC)cc2S(=O)(=O)N(C)C)n[nH]c1=S | 480 µM (≈ 199 µg/mL) | 240 µM (≈ 99.5 µg/mL) | 240 µM (≈ 99.5 µg/mL) | 480 µM (≈ 199 µg/mL) | 240 µM (≈ 99.5 µg/mL) | 60 µM (≈ 24.9 µg/mL) | 120 µM (≈ 49.7 µg/mL) | 240 µM (≈ 99.5 µg/mL) | 240 µM (≈ 99.5 µg/mL) | 120 µM (≈ 49.7 µg/mL) | 480 µM (≈ 199 µg/mL) | 120 µM (≈ 49.7 µg/mL) | 480 µM (≈ 199 µg/mL) | 240 µM (≈ 99.5 µg/mL) | 60 µM (≈ 24.9 µg/mL) | 120 µM (≈ 49.7 µg/mL) | 480 µM (≈ 199 µg/mL) | 240 µM (≈ 99.5 µg/mL) | 480 µM (≈ 199 µg/mL) | 240 µM (≈ 99.5 µg/mL) | MIC [21]: 120 µM (≈ 49.7 µg/mL); MIC [22]: 240 µM (≈ 99.5 µg/mL); MIC [23]: 240 µM (≈ 99.5 µg/mL); MIC [24]: 120 µM (≈ 49.7 µg/mL); MIC [25]: 480 µM (≈ 199 µg/mL); MBC [26]: 240 µM (≈ 99.5 µg/mL); MFC [27]: 480 µM (≈ 199 µg/mL); MBC [28]: 240 µM (≈ 99.5 µg/mL); MBC [29]: 480 µM (≈ 199 µg/mL); MFC [30]: 240 µM (≈ 99.5 µg/mL); MIC [31]: 240 µM (≈ 99.5 µg/mL); MIC [32]: 60 µM (≈ 24.9 µg/mL)
3 | CCCCNc1nnc(Cc2cc(OC)c(OC)cc2S(=O)(=O)N(C)C)o1 | 750 µM (≈ 299 µg/mL) | 750 µM (≈ 299 µg/mL) | 250 µM (≈ 99.6 µg/mL) | 630 µM (≈ 251 µg/mL) | 630 µM (≈ 251 µg/mL) | 130 µM (≈ 51.8 µg/mL) | 250 µM (≈ 99.6 µg/mL) | 130 µM (≈ 51.8 µg/mL) | 750 µM (≈ 299 µg/mL) | 130 µM (≈ 51.8 µg/mL) | 250 µM (≈ 99.6 µg/mL) | 130 µM (≈ 51.8 µg/mL) | 250 µM (≈ 99.6 µg/mL) | 250 µM (≈ 99.6 µg/mL) | 250 µM (≈ 99.6 µg/mL) | 750 µM (≈ 299 µg/mL) | 380 µM (≈ 151 µg/mL) | 250 µM (≈ 99.6 µg/mL) | 500 µM (≈ 199 µg/mL) | 500 µM (≈ 199 µg/mL) | MIC [21]: 130 µM (≈ 51.8 µg/mL); MIC [22]: 250 µM (≈ 99.6 µg/mL); MIC [23]: 250 µM (≈ 99.6 µg/mL); MIC [24]: 250 µM (≈ 99.6 µg/mL); MIC [25]: 130 µM (≈ 51.8 µg/mL); MBC [26]: 750 µM (≈ 299 µg/mL); MFC [27]: 750 µM (≈ 299 µg/mL); MBC [28]: 250 µM (≈ 99.6 µg/mL); MBC [29]: 630 µM (≈ 251 µg/mL); MFC [30]: 250 µM (≈ 99.6 µg/mL); MIC [31]: 250 µM (≈ 99.6 µg/mL); MIC [32]: 250 µM (≈ 99.6 µg/mL)
